The test system of assay [1] is HL-60. Nature of the assay: Cell cycle arrest in human HL-60 cells assessed as accumulation at G0/G1 phase at 10 pM to 1 uM by FACS. The format is functional, cell-based. In a few lines:
(§1)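 HL-60 cells (RPMI-1640, 10% dextran-coated charcoal-treated FCS, kanamycin; S-phase synchronized twice with 2.5 mM thymidine) seeded 10⁵ cells/well and exposed to retinoids for 3 days at 37 °C, 5% CO₂. Cells permeabilized with 0.2% Triton-X plus RNase (37 °C, 1 h), stained with propidium iodide (4 °C, 20 min), and cell cycle phases quantified by flow cytometry (488 nm argon laser).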
For orientation: A flow cytometer gives signals particle by particle.

Assay [2] concerns HL-60. Kind of assay: Antiproliferative activity against human HL-60 cells assessed as cell cycle distribution at 0.0001 uM to 1 uM after 3 days by FACS relative to ATRA. In kind it is functional. The essentials: as §1
In assay [3] the test system is HL-60. Kind of assay: Induction of human HL-60 cell differentiation assessed as cell surface CD11b antigen expression measured as mean fluorescence index at 0.0001 uM to 1 uM after 3 days by FACS relative to ATRA. The format is functional. In a few lines:
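Thymidine-synchronized HL-60 cells, 10⁵ cells/well, cultured 3 days with retinoids (10^-10–10^-6 M) in RPMI-1640. CD11b surface expression quantified by flow cytometry (excitation 490 nm, emission 520 nm), 10⁴ cells counted per treatment. Readout is mean fluorescence index (% fluorescent cells × mean intensity), normalized to ATRA values.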

The subject of assay [4] is HL-60. Nature of the assay: Induction of apoptosis in human HL-60 cells assessed as DNA fragmentation by agarose gel electrophoresis. The format is functional, cell-based. In a few lines:
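HL-60 cells exposed to increasing retinoid concentrations. DNA isolated from each culture, run on a 2% agarose gel, stained with ethidium bromide and viewed under UV. Laddering scored as positive or negative.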

In assay [5] the target is T1, Retinoic acid receptor beta (Homo sapiens) (UniProt P10826).
T1 sequence (whole entry): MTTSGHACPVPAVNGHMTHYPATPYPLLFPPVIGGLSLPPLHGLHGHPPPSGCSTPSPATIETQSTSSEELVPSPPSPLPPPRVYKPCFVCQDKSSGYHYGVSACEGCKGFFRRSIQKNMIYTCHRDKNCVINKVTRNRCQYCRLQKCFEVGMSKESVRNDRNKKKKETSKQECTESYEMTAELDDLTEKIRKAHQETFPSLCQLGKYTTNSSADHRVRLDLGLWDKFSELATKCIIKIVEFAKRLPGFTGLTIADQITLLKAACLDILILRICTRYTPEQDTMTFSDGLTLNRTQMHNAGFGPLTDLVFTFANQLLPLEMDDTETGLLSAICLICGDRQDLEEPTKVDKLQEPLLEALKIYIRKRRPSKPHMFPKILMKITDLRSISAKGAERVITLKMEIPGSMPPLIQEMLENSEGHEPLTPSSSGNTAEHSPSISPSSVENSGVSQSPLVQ
Nature of the assay: Increase in transcriptional activity of human RARbeta receptor expressed in human MG63 cells co-transfected with pGL3-RARE at 1 uM by luciferase reporter gene assay relative to ATRA. The format is cell-based. The conditions noted are these: MG-63, in the assay text read “relative to control” for “relative to ATRA”. The essentials: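 MG-63 osteosarcoma cells in DMEM with 10% charcoal-stripped FCS were seeded 2 × 10⁵/well the day before transfection. Cotransfected (Tfx-50) with human RARβ promoter–RARE3-SV40-luciferase reporter and pRL-CMV control. Retinoids applied for 2 days at 10^-6 M. Firefly luciferase normalized to Sea Pansy luciferase, expressed as fold induction over control. At least three repeats, mean ± SE.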
In general terms: Reporter assays use an easily measured gene product as a stand-in for the process of interest.

Active and inactive are the calls of the source. No cut-off for these calls is given here.

On to `CCCCC1=C(/C=C/C(C)=C/C=C/C(C)=C/C(=O)O)C(C)(C)CCC1`, for which the result (in the assay on HL-60 [1]; in assay [5]) was Active. Further, the Activity with HL-60 [2] came to 193; with HL-60 [3], 129. Also, the result in the assay with HL-60 [4] was inactive.

Take `CC(/C=C/C1=C(Cc2ccc3ccccc3c2)CCCC1(C)C)=C\C=C\C(C)=C\C(=O)O`: the outcome (with HL-60 [1]; in assay [5]) was Active. Besides, the values for the Activity with HL-60 [2] and in the assay with HL-60 [3] were less than 0.81 and less than 0.22, respectively. Moreover, in the assay with HL-60 [4], the result was inactive.

Consider `CC(=C/C=C/C(C)=C/C(=O)O)/C=C/C1=C(Cc2ccccc2)CCCC1(C)C`, for which the values for the Activity in the assay with HL-60 [2] and with HL-60 [3] were 11 and 6, respectively. The outcome with HL-60 [4] was inactive.

Consider `CC(/C=C/C1=C(CC(C)C)CCCC1(C)C)=C\C=C\C(C)=C\C(=O)O`, for which the outcome (in the assay with HL-60 [1]; in assay [5]) was Active. The Activity was determined as 35 in the assay on HL-60 [2] and 310 with HL-60 [3]. In addition, the outcome in the assay on HL-60 [4] was inactive.

In the case of `CC(=C/C=C/C(C)=C/C(=O)O)/C=C/C1=C(Cc2ccc3ccccc3c2)CCCC1(C)C`, the results for the Activity in the assay with HL-60 [2] and in the assay with HL-60 [3] were less than 0.81 and less than 0.22, respectively. For the same compound, in the assay on HL-60 [4], the result was inactive.

Take `CCCCC1=C(/C=C/C(C)=C\C=C\C(C)=C\C(=O)O)C(C)(C)CCC1`: the Activity was 14 with HL-60 [2] and 9 in the assay on HL-60 [3]. In the assay on HL-60 [4], the outcome was inactive.

With `CC(/C=C/C1=C(Cc2ccccc2)CCCC1(C)C)=C\C=C\C(C)=C\C(=O)O`, the outcome (in the assay with HL-60 [1]; in assay [5]) was Active. Also, the Activity in the assay on HL-60 [2] and with HL-60 [3] was 2 in each case. In addition, the outcome in the assay with HL-60 [4] was inactive.

With `CC(=C/C=C/C(C)=C/C(=O)O)/C=C/C1=C(CC(C)C)CCCC1(C)C`, the Activity in the assay with HL-60 [2] turned out to be 16; in the assay with HL-60 [3] it was 10. Further, the result in the assay on HL-60 [4] was inactive.
